Fh CTSL1 inh: Fasciola hepatica cathepsin L1 inhibitors, primary screen, counter-screen for PFM18AAP inhibitor project, biochemical, QFRET, fluorogenic peptide substrate; AID 1906, 2009; inhibition, % at 5.96 µM; recombinant F. hepatica cathepsin L1, Z-Leu-Arg-MCA fluorescence; 300,000 compounds, 0.49% hits;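 active = inhibition above the mean of all tested compounds plus 3 SD, set per screening campaign, cut at about 17% in these data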;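 also: 0% = plate median of test compound wells and 100% = 1 µM Z-Phe-Ala-diazomethylketone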
pCIP destab: p/CIP-EGFP fusion destabilizers, primary screen, fluorescence, F442A cells | 16 h | decrease of EGFP signal, % at 10 µM | 290,000 compounds, 0.01% hits | AID 1984, 2009 | Q05BA5;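 active = EGFP signal decrease of at least 30% at 10 µM or well 3 SD below plate mean, unless failing retest; inactive = the rest, including hits failing retest or dose response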
Cardio protect: cardioprotection against H2O2-induced cell death, primary screen, uHTS, H9c2 cells, ATPLite luminescence. H9c2 cardiomyocytes, H2O2 injury protection, 2 h. protection from H2O2 cell death, % at 20 µM. 360,000 compounds, 0.63% hits;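 active = compounds giving at least 50% protection of heart cells from peroxide-induced death in the single-dose screen, raw or plate-pattern-corrected value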;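 also: 0% = DMSO wells with peroxide and 100% = DMSO wells without peroxide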
PP5 inh: PP5 phosphatase inhibitors, primary screen, biochemical, fluorescence; Serine/threonine-protein phosphatase 5 (Homo sapiens), P53041; purified PP5c, OMFP substrate fluorescence; inhibition, % at 6.7 µM; 320,000 compounds, 0.18% hits; AID 1987, 2009;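 active = inhibition above the campaign's mean inhibition across all tested compounds plus 3 SD, cut at about 9.5% in these data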;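 also: 0% = DMSO only and 100% = 100 µM cantharidin control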
Target sequence (P53041 whole entry, looked up): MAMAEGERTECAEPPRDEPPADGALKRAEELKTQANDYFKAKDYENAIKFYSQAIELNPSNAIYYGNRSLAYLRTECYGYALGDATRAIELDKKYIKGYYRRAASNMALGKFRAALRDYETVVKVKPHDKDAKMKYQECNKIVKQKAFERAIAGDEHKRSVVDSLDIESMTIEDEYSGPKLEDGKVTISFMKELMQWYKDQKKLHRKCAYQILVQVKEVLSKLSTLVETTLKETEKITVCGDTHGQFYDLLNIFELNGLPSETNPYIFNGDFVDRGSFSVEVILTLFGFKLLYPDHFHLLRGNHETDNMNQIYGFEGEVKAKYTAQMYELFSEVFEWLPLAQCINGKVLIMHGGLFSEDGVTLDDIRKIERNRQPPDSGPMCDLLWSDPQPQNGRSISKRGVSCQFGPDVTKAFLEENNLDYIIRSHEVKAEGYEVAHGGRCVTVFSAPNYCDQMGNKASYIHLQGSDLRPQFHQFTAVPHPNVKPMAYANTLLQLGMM
JMJD2C inh: inhibitors of GASC-1 histone demethylase, primary screen, biochemical, fluorescence, DELFIA europium. Lysine-specific demethylase 4C (Homo sapiens), Q9H3R0. GST-JMJD2C(1-420) H3K9me3 demethylation. inhibition, % at 2.35 µM. 330,000 compounds, 0.069% hits. AID 2099, 2009;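 active = more than half of a compound's replicate wells show inhibition beyond 50%, single wells judged on their own value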;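 also: signal counts dimethyl H3K9 product captured on neutravidin plate; 0% = median of DMSO wells and 100% = 0.3 times that DMSO median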
T cruzi inh: inhibitors of intracellular T. cruzi growth, primary screen, luminescence, NIH3T3 host cells; T. cruzi beta-gal in NIH3T3, 90 h; inhibition, % (no concentration beside the values); 300,000 compounds, 1.4% hits; AID 1885, 2009;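 active = mean inhibition across valid replicates above about 55%, limit read from the data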;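 also: signal also drops with host cell toxicity which is not excluded here; 0% = plate median of DMSO wells and 100% = zero luminescence signal; higher percent means less beta-gal luminescence so fewer parasites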
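System: mouse NIH/3T3 fibroblasts infected with β-gal-expressing T. cruzi Tulahuen C4 / Input: NIH/3T3 cells, 5,000 per well / Buffer or medium: Low-serum DMEM with 2% FBS / Probe or stimulus: 5000 reporter trypomastigotes per well / Schedule: ≥90 h infection period, 3 h prior cell attachment / Measured by: GalScreen luminescence, 60 min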
* hit, by the source's call; u = inconclusive; x = no result given. Hits are enriched below; roughly 2.4% of the tested compounds scored in any of these assays.

SMILES | Fh CTSL1 inh | pCIP destab | Cardio protect | PP5 inh | JMJD2C inh | T cruzi inh
CCCCN(C)Cc1c(C)[nH]c2c(ccc3ccccc32)c1=O | 1 | -2 | 15 | 3 | 10 | -8
COCCN(Cc1cn[nH]c1-c1ccc2cc(OC)ccc2c1)C(C)C | x | -1 | 11 | x | 3 | 65*
CC(=O)NC1CC2CCCC(C1)N2C(=O)Nc1ccc(Cl)cc1 (stereo not drawn) | x | x | 0 | x | x | x
CC(=O)N(C1=C(Cl)C(=O)c2ccccc2C1=O)C1CCCCC1 | 23* | -44 | -19 | 2 | -12 | 58*
C#CC(CC)(CC)NC(=O)c1cc(S(=O)(=O)N2CCCCC2)ccc1N1CCOCC1 | x | x | 0 | x | x | x
CCOc1ccc(C(=O)COC(=O)c2cccc(-n3cnnn3)c2)cc1 | -3 | -8 | -9 | 1 | -14 | 4
COc1ccc(-c2csc(NC(=O)Cc3ccccc3)n2)cc1OC | 1 | -4 | 4 | 5 | 7 | -1
CCN(CC)CCNC(=O)CCc1n[nH]c(=O)c2ccccc12 | 2 | 1 | 81* | 3 | 12 | 9
CCN1CCN(CCCNC(=O)c2ccccc2NC(=O)C2=C(C)OCCS2)CC1 | 1 | -14 | 1 | -1 | 6 | 4
CCC1(c2ccccc2)SCC(c2ccccc2)=NC1=O (stereo not drawn) | x | x | -10 | x | x | x
c1ccc(-n2cnnc2SCc2cn3ccsc3n2)cc1 | -5 | 7 | -7 | 2 | 1 | -8
COc1ccccc1Nc1nc(N)nc(-c2oc3ccccc3c2C)n1 | 4 | -4 | 4 | 0 | -24 | 7
COc1cc(C2c3c(oc4ccccc4c3=O)C(=O)N2c2ccc(C)cn2)ccc1O (stereo not drawn) | 1 | 1 | 63* | 2 | 0 | 5
O=C(NNC(=O)C1COc2ccccc2O1)c1ccccc1O (stereo not drawn) | x | x | 0 | x | x | x
CCOC(=O)c1c(C)[nH]c(C(=O)COc2ccc3ccc(=O)oc3c2)c1C | x | x | 52* | x | -2 | x
O=C(CN1CCN(c2ccccn2)CC1)Nc1ccccc1C(=O)Nc1ccccc1 | -6 | x | 24 | 1 | u | 14
O=C(NNc1ccccn1)C(c1ccccc1)c1ccccc1 | 2 | -3 | 2 | 0 | -11 | 7
NC(=S)N/N=C/c1ccc(-c2cc(Cl)c(Cl)cc2Cl)o1 | 8 | -6 | 0 | 1 | 9 | 64*
CCc1ccc(C(=O)CN(C#N)c2nc(C)cc(C)n2)cc1 | 58* | 6 | -40 | 1 | 3 | 9
Nc1scc2c(C(=O)N/N=C/c3ccc(Cl)cc3)nn(-c3ccccc3)c(=O)c12 | 34* | 6 | 11 | 4 | 20 | -7
CN(C)C(=O)C1C2NC(=S)N(c3ccc(Cl)cc3)C1(C)Oc1ccc(Cl)cc12 (stereo not drawn) | -1 | 12 | 41 | 4 | -3 | 5
COc1cc(/C=C/C(=O)OCC(=O)N2CCN(S(=O)(=O)c3ccc(C)cc3C)CC2)cc(Cl)c1OC | x | x | -4 | x | x | x
Cc1ccc(-c2nn(C(C)(C)C)c3ncnc(NS(=O)(=O)c4ccc([N+](=O)[O-])cc4)c23)cc1 | 4 | 7 | -8 | 3 | -7 | 56*
O=C(CCN1CCN(c2ccccc2)CC1)N/N=C/c1ccccc1O | -4 | -28 | 55* | -1 | 18 | 7
Cc1ccc(NC(=O)Nc2ccnc(-c3cccnc3)n2)cc1 | -4 | -23 | 78* | 4 | x | -3
SMILES | Fh CTSL1 inh | pCIP destab | Cardio protect | PP5 inh | JMJD2C inh | T cruzi inh
CC(=O)Nc1cc(-c2cccc(NS(C)(=O)=O)c2)cn2c(-c3ccccc3)cnc12 | x | x | 9 | x | x | x
C=CCSc1nc2ccsc2c(=O)n1-c1ccccc1 | 0 | -8 | -4 | -1 | 7 | 23
OCC1(CCc2ccccc2)CCCN(CCCc2ccccc2)C1 (stereo not drawn) | -3 | 0 | 0 | 2 | -3 | 16
O=C1/C(=C/c2cccnc2)SC(=NCc2ccccc2)N1Cc1ccccc1 | 1 | -2 | -1 | 2 | -44 | 63*
CC1CCCN(C(=O)c2cc3ccccc3cc2O)C1 (stereo not drawn) | 3 | 5 | -5 | 0 | 5 | -8
CC(=O)c1ccc(OCC(=O)N2CCCC2c2ccc3c(c2)OCCCO3)cc1 (stereo not drawn) | x | x | -5 | x | 1 | x
CCN(CC(=O)Nc1ccc2c(c1)OCCO2)C(=O)c1ccc(C(F)(F)F)cc1 | 4 | x | 1 | 2 | 3 | -8
CN(CC(=O)Nc1ccc(F)cc1)C(=O)COC(=O)CNC(=O)c1ccc(Cl)cc1Cl | 21* | x | -4 | -1 | 17 | -10
COc1cccc(OCCNC(=O)c2cc([N+](=O)[O-])cc([N+](=O)[O-])c2)c1 | 1 | -4 | 4 | -2 | 2 | 61*
COc1cc(NC(=O)Nc2ccc(Cl)c(Cl)c2)c(C(=O)O)cc1OC | -3 | 20 | 8 | 6 | -11 | 10
CCOC(=O)c1c(CSc2ccc(CC)cc2)oc2ccc(O)c(CN(C)C)c12 | 2 | -13 | -23 | 1 | 1 | 63*
CCc1ccc(-c2cn(-c3nc(C)cc(C)n3)c(=N)o2)cc1 | 61* | -36 | -21 | 2 | -9 | 20
CCN1/C(=C/c2ccc3cccc(C)c3[n+]2CC)Sc2ccccc21 | -2 | -589 | -17 | 5 | -2 | 58*
c1coc(CNc2c3c(nc4ccccc24)CCC3)c1 | 2 | 2 | -10 | 1 | 10 | 69*
CCOc1ccccc1CN1CCN(Cc2nc3ccccc3s2)CC1CCO (stereo not drawn) | -2 | 4 | 17 | 1 | 5 | 58*
NS(=O)(=O)c1ccc(CCNC(=O)c2ccncc2)cc1 | -9 | 4 | 6 | -8 | -14 | -7
CN(C)C(CNC(=O)c1ccc([N+](=O)[O-])cc1Cl)c1ccco1 (stereo not drawn) | 19* | -1 | -5 | 1 | -22 | 4
CCOC(=O)c1c(C)[nH]c2cc(Br)c(OC)cc12 | -6 | 2 | -7 | 0 | -14 | x
Fc1ccc(-n2nnc(-c3cccnc3)n2)cc1 | -1 | -29 | 2 | 0 | -4 | -16
COc1cc(-c2nc3ccccn3c2NCc2ccccc2)ccc1SC1CCCCC1 | -6 | x | 0 | -1 | -3 | 61*
COc1cc(/C=N\NC(=O)c2ccc(Cn3nc([N+](=O)[O-])c(Cl)c3C)o2)ccc1O | 7 | -1 | 38 | 0 | -3 | -4
COCC1CCN(Cc2c(C(=O)N3CCN(C4CCCCC4)CC3)nc3ccccn23)C1 (stereo not drawn) | 3 | 1 | 9 | 2 | 4 | 28
